For 42 molecules, IC50 and Activity results are on record in ChEMBL document CHEMBL1134251, “Quinazolines as cyclin dependent kinase inhibitors” (Bioorg Med Chem Lett, 2001).

A value given as a limit tells only on which side of the number the result lay.

One test relates to HCT-116. In words: Inhibition SRB HCT 116 cancer cell proliferation. It is filed as functional, cell-based. As to conditions: Homo sapiens. Summed up: (§1)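 Growth-inhibition assay in HCT 116 cancer cells, with IC50 as the read-out. AG1523 cells are normal human fibroblasts and were run under the same assay conditions as HCT 116.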
In test [1] the target is Cyclin-dependent kinase 2/cyclin E (Homo sapiens, UniProt P24941). Description: In vitro inhibitory activity against human cyclin dependent kinase (CDK2/E). It is filed as protein-complex assay.
For test [2], the target named is Cyclin-dependent kinase 4/cyclin D1 (Homo sapiens, UniProt P11802). Description: In vitro inhibitory activity against human cyclin dependent kinase (CDK4/D1). It is filed as protein-complex assay.
Chain of Cyclin-dependent kinase 4/cyclin D1 (P11802 whole entry): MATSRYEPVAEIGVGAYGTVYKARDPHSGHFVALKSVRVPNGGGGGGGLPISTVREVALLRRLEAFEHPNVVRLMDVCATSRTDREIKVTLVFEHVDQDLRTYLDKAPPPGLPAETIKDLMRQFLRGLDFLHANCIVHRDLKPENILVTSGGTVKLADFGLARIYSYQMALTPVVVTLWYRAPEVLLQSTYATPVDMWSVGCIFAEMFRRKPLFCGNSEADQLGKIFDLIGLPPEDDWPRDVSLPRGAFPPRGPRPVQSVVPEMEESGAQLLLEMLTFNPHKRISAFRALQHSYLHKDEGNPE
Chain of Cyclin-dependent kinase 4/cyclin D1 (P24385 whole entry, further chain): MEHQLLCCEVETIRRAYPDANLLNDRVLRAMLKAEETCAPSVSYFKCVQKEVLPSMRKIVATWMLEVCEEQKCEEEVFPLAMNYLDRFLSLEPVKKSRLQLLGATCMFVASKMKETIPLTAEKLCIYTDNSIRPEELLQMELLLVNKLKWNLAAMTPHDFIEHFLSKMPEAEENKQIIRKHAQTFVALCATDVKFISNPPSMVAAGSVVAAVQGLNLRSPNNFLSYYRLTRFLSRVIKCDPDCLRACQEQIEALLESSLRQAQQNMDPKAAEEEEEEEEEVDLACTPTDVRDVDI
The next test relates to AG1523. Description: Inhibition of SRB AG1523 cancer cell proliferation. The class given is functional, cell-based. As to conditions: Homo sapiens, in the assay text read “normal human fibroblast cell” for “cancer cell”. Summed up:
as §1

Test [3] concerns the target Cyclin-dependent kinase 4/cyclin D1 (Homo sapiens) (UniProt P11802+P24385). Description: Inhibition of human cyclin dependent kinase 4 (CDK4/D1) at 50 uM. It is filed as protein-complex assay. On the set-up: scale not given: the % may be the effect or the level left.
In test [4] the target is Cyclin-dependent kinase 2/cyclin A (Homo sapiens, UniProt P24941). In words: Inhibition of human cyclin dependent kinase 2 (CDK2/A). The class given is protein-complex assay.
Test [5] addresses T1, Cyclin-dependent kinase 1/cyclin B (Homo sapiens, UniProt P06493). In words: Inhibition of human cyclin dependent kinase 1 (CDK1/B). It is filed as protein-complex assay.
Test [6] can be described thus: Inhibition of human cyclin dependent kinase 6 (CDK6/D2).
For test [7], the target named is T1, Cyclin-dependent kinase 1/cyclin B. In words: Inhibition of human cyclin dependent kinase 1 (CDC2/B). It is filed as protein-complex assay.

In the case of `CC(C)(C)Nc1nc(C(F)(F)F)nc2ccc(-c3ccsc3)cc12`, the IC50 (in general, the concentration that gives 50% inhibition) was 18.4 µM in the test on HCT-116, 0.545 µM in test [1], 3.55 µM in test [2] and greater than 28 µM in the test on AG1523.

As to `CC(C)(C)Nc1nc(C(F)(F)F)nc2ccc(-c3ccc(Cl)cc3Cl)cc12`, the IC50 in [1] was greater than 12 µM; in test [2], greater than 2.4 µM.

On to `COc1ccc(-c2ccc3nc(C(F)(F)F)nc(NC(C)(C)C)c3c2)cc1`, for which the IC50 in test [1] is 10 µM; in test [2], greater than 27 µM.

Take `CC(C)(C)Nc1nc(C(=O)O)nc2ccccc12`: the IC50 in test [1] was greater than 815 µM; in test [2], greater than 408 µM.

`CC(C)(C)Nc1nc(C(F)(F)F)nc2ccc(-c3ccc(N)cc3)cc12`: the 50% inhibitory concentration (IC50) in test [1] was 1.1 µM; in [2], greater than 1.1 µM.

Regarding `CCCC(C)Nc1nc(C(F)(F)F)nc2ccccc12` (stereo not drawn), the IC50 in [1] was found to be 245 µM; in test [2] it was 119 µM.

For the molecule `OCC1CCCN1c1nc(C(F)(F)F)nc2ccccc12` (stereo not drawn), the IC50 in [1] was determined as 14.8 µM; in test [2] it was 63 µM.

In the case of `CC(C)(CO)Nc1nc(C(F)(F)F)nc2ccccc12`, the half-inhibitory concentration (IC50) in [1] was 2.3 µM; in test [2], 15 µM.

For `CC(Nc1nc(C(F)(F)F)nc2ccccc12)c1ccc(F)cc1` (stereo not drawn), inhibition in [1] was half-maximal at 16.5 µM (IC50). Also, in test [3], the Activity was found to be 35%.

Turning to `CC(C)(C)Nc1nc(C(F)(F)F)nc2ccc(-c3ccc(-c4cccnc4)cc3)cc12`, the half-maximal inhibitory concentration (IC50) in test [1] stood at 1.2 µM; in test [2], 8.3 µM.

For the molecule `CC(Nc1nc(C(F)(F)F)nc2ccccc12)c1ccccc1` (stereo not drawn), the IC50 amounted to 6.8 µM in [1] and 59 µM in test [2].

In the case of `Fc1cccc(CNc2nc(C(F)(F)F)nc3ccccc23)c1`, the concentration for half-maximal inhibition (IC50) in [1] is 15.6 µM; in test [2], greater than 39 µM.

`CC(C)(C)Nc1nc(C(F)(F)F)nc2ccc(-c3cccc(O)c3)cc12`: the results for the 50% inhibitory concentration (IC50) in test [1] and in test [2] were 1 µM and 12 µM, respectively.

`CC(C)(C)Nc1nc(C(F)(F)F)nc2ccc(-c3ccccc3)cc12`: the concentration for half-maximal inhibition (IC50) in [1] is 1.8 µM; in test [2] it was 7.7 µM.

For `CC(C)(C)Nc1nc(-c2ccccc2)nc2ccccc12`, the IC50 in test [2] was greater than 361 µM.

As for `COc1ccccc1-c1ccc2nc(C(F)(F)F)nc(NC(C)(C)C)c2c1`, the IC50 is 1 µM in test [1] and greater than 2.7 µM in test [2].

Take `C[C@H](Nc1nc(C(F)(F)F)nc2ccccc12)c1ccccc1`: it took 31 µM to reach half-maximal inhibition in [1] (IC50). For the same molecule, the Activity in test [3] came out at 40%.

On to `CC(C)(C)Nc1nc(C(F)(F)F)nc2ccc(-c3ccc(O)cc3)cc12`, for which the IC50 in test [1] worked out at 0.7 µM; in [2], 11 µM.

On to `CC(C)(C)Nc1nc(C(F)(F)C(F)(F)F)nc2ccccc12`, for which the IC50 was 11.9 µM in test [1] and greater than 20 µM in [2].

As to `CC(C)(C)Nc1nc(C(N)=O)nc2ccccc12`, the IC50 in [1] was 164 µM; in test [2], greater than 490 µM.

For `Fc1cc(F)cc(CNc2nc(C(F)(F)F)nc3ccccc23)c1`, the IC50 in test [1] is 8.9 µM; in [2], greater than 19 µM.

As to `CC(C)(C)Nc1nc(C(F)(F)F)nc2ccc(-c3cccs3)cc12`, the IC50 in test [1] was determined as 1.18 µM; in test [2], 6.4 µM.

With `CCC(C)(C)Nc1nc(C(F)(F)F)nc2ccccc12`, the half-maximal inhibitory concentration (IC50) was 1.4 µM in [1] and 16.8 µM in [2].

As for `CC(C)(C)Nc1nc(C(F)(F)F)nc2ccccc12`, the IC50 in the test on HCT-116 was 20.6 µM; in test [1], 1.5 µM; in test [2], 14.3 µM; in the test on AG1523 it was greater than 74 µM.

Turning to `CC(C)(C)Nc1nc(Nc2ccccc2)nc2ccccc12`, the values for the IC50 in test [1] and in test [2] were greater than 34 µM and greater than 171 µM, respectively.

For `CC(C)(C)Nc1ncnc2ccccc12`, the IC50 is greater than 50 µM in test [1] and greater than 248 µM in test [2].

Regarding `CC(C)(C)Nc1nc(C(F)(F)F)nc2ccc(C(F)(F)F)cc12`, the IC50 in test [4] is 2.05 µM; in the test on HCT-116, 18.6 µM; in test [5], greater than 0.74 µM; in test [1], 0.79 µM; in test [2], greater than 37 µM; in the test with AG1523, greater than 59 µM. The molecule further came in with an IC50 in test [6] of 56 µM.

Take `CC(C)(C)Nc1nc(C(F)(F)F)nc2ccc(-c3cccnc3)cc12`: in test [2], the half-maximal inhibitory concentration (IC50) stood at 8.3 µM.

As for `C[C@@H](Nc1nc(C(F)(F)F)nc2ccccc12)c1ccccc1`, the IC50 in test [1] came to 3.2 µM; in [2], 39 µM.

Regarding `C#CC(C)(C)Nc1nc(C(Cl)(Cl)Cl)nc2ccccc12`, the 50% inhibitory concentration (IC50) was 15 µM in the test with HCT-116, 35 µM in test [5], 13.5 µM in [1] and 24 µM in test [2].

Regarding `CC(C)(C)Nc1nc(C(Cl)(Cl)Cl)nc2ccccc12`, the concentration for half-maximal inhibition (IC50) in test [4] is 25.8 µM; with HCT-116 it was 25 µM; in test [7], 23 µM; in test [1], 6.1 µM; in test [2], 11.9 µM.

With `CC(C)(C)Nc1nc(C(F)(F)F)nc2ccc(-c3cccc(C(N)=O)c3)cc12`, the half-inhibitory concentration (IC50) in test [1] is 1.3 µM; in test [2], greater than 2.5 µM.

Consider `CC(C)(Nc1nc(C(F)(F)F)nc2ccccc12)c1ccccc1`, for which the figures for the half-inhibitory concentration (IC50) in test [1] and in test [2] were 14 µM and greater than 151 µM, respectively.

Take `CC(C)S(=O)(=O)Nc1nc(C(F)(F)F)nc2ccccc12`: the concentration for half-maximal inhibition (IC50) was greater than 31 µM in test [1] and greater than 157 µM in test [2].

Take `CC(C)(C)Nc1nc(C(F)(F)F)nc2ccc(NC=O)cc12`: the IC50 in the test on HCT-116 worked out at 5.72 µM; in [1], 0.925 µM; in [2] it was 14 µM.

Regarding `CC(C)(C)Nc1nc(C(F)(F)F)nc2ccc(O)cc12`, the half-maximal inhibitory concentration (IC50) is 7.3 µM with HCT-116, 1.15 µM in test [1], 18 µM in test [2] and greater than 18 µM with AG1523.

On to `OC1CCCN(c2nc(C(F)(F)F)nc3ccccc23)C1` (stereo not drawn), for which the concentration for half-maximal inhibition (IC50) was 32.4 µM in [1] and greater than 84 µM in test [2].

`CC(C)(C)Nc1nc(C(F)(F)F)nc2ccc(-c3ccco3)cc12`: the concentration for half-maximal inhibition (IC50) in test [1] was 1.2 µM; in [2], greater than 3 µM.

As for `CC(C)(C)Nc1nc(C(F)(F)F)nc2ccc(-c3ccc(Cl)cc3)cc12`, the concentration for half-maximal inhibition (IC50) in test [1] is 2.6 µM; in test [2] it was greater than 26 µM.

`COc1cccc(-c2ccc3nc(C(F)(F)F)nc(NC(C)(C)C)c3c2)c1`: the IC50 in test [1] is 3.3 µM; in test [2], greater than 6.7 µM.

`CC(C)(C)Nc1nc(C(F)(F)F)nc2ccc(-c3cccc(N)c3)cc12`: the IC50 in test [2] was greater than 2.1 µM.

For the molecule `CCOC(=O)c1nc(NC(C)(C)C)c2ccccc2n1`, the IC50 in test [1] is greater than 5.8 µM; in test [2], 168 µM.
